Screening results (PubChem)
mABHD4 FP – ABHD4 inhibitors, primary screen, biochemical, fluorescence polarization, mouse | (Lyso)-N-acylphosphatidylethanolamine lipase (Mus musculus), Q8VD66 | purified mABHD4, FP-Rh probe fluorescence polarization | inhibition, % at 8.92 µM | 0.54% of 370,000 active | AID 720543, 2013;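 active = inhibition exceeding the mean over every tested compound plus 3 SD, cut at about 30% in these data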;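 also: 0% = plate median of compound wells and 100% = S159A mutant with DMSO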
Target sequence (Q8VD66 whole entry, looked up): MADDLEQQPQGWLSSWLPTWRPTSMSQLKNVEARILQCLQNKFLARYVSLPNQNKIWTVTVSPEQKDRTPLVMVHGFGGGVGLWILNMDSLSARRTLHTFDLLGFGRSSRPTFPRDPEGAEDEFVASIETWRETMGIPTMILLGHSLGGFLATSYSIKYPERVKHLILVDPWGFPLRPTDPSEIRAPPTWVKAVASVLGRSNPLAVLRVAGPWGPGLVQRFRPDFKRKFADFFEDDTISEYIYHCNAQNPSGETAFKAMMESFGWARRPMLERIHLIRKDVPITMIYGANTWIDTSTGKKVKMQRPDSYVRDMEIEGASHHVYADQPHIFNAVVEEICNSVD
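Test system: mABHD4 protein | Buffer or medium: HEPES pH 7.0 buffer, 150 mM NaCl, 0.01% Pluronic F-127 | Probe or stimulus: FP-Rh fluorescent activity-based probe, added after compound pre-incubation | Timing: Pre-incubation 45 min, probe exposure 60 min, at 25 °C | Technique: Fluorescence polarization, excitation 525 nm, emission 598 nm, BODIPY TMR filters | Repeats: Single well per compound (singlicate)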
DAGLB inhibitor – DAGLB lipase inhibitors, primary screen, biochemical, fluorescence, HTS. HEK293T DAGLB membrane lysate, EnzChek fluorogenic substrate. 0.059% of 340,000 active. Diacylglycerol lipase-beta (Homo sapiens), Q8NCG7. inhibition, % at 5.17 µM. AID 504411, 2011; in the data active = inhibition above about 34%;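 also: 0% = enzyme with vehicle and 100% = wells lacking enzyme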
LEDGF integ inh – blockers of LEDGF/p75-dependent integrase strand transfer – biochemical, TR-FRET, high throughput, primary screen; HIV-1 integrase (with human LEDGF/p75); TR-FRET IN-LEDGF/p75 DNA integration, Eu/Cy5; inhibition, % at 3.7 µM; 0.64% of 370,000 active;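 active = inhibition above the screen-wide mean plus 3 SD, cut at about 13% in these data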;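 also: signal is the Cy5 over europium emission ratio at 671 and 618 nm; 0% = plate median of compound wells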
HTRA1 inh – HTRA1 serine protease inhibitors, primary screen, biochemical, fluorescence polarization, HTS; recombinant HTRA1, FP-rhodamine activity-based probe; 0.5% of 340,000 active; inhibition, % at 5.96 µM; Q92743; in the data active = inhibition above about 36%;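 also: 0% = enzyme with DMSO and 100% = wells lacking enzyme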
rCAG binder – binders of r(CAG) RNA repeats, primary screen, biochemical, fluorescence | r(CAG) RNA repeat, TO-PRO-1 dye displacement fluorescence | inhibition, % at 3 µM | 1.3% of 370,000 active;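 active = inhibition above the plate cutoff, the mean of all test compounds on that plate plus 3 SD, cut at about 35% in these data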;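 also: 0% = DMSO alone and 100% = 100 µM mitoxantrone as full dye displacement; higher means more dye released from RNA so lower well fluorescence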
PRMT1 FP inh – PRMT1 methyltransferase inhibitors, primary screen, biochemical, fluorescence polarization | inhibition, % at 2.79 µM | 1.3% of 370,000 active | Protein arginine N-methyltransferase 1 (Homo sapiens), Q99873 | recombinant PRMT1, activity-based probe fluorescence polarization;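 active = inhibition above about 21% made by adding two undisclosed values, limit read from the data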
Target sequence (Q99873 whole entry, looked up): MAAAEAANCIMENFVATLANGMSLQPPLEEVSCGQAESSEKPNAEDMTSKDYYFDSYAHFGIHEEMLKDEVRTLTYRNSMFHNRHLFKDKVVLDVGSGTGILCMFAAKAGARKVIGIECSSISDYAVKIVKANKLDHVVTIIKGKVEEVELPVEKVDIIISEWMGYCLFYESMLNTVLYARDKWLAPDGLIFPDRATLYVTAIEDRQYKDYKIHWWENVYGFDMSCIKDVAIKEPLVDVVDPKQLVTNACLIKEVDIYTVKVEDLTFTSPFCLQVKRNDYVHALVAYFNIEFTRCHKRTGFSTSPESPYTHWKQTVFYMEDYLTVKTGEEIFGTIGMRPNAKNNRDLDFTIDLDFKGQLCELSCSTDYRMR
rCAG binder conf – small molecules binding CAG repeat RNA – biochemical, fluorescence, confirmation; shares compounds with rCAG binder; inhibition, % at 3 µM; r(CAG) RNA repeat, TO-PRO-1 dye displacement fluorescence; 70% of 4,300 active;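 active = inhibition above a per-plate cutoff, the mean inhibition of sample wells plus 3 SD, cut at about 35% in these data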;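 also: loss of TO-PRO-1 fluorescence as compound displaces dye from 1x1 AA loop RNA; 0% = DMSO only wells and 100% = 100 µM mitoxantrone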
dCAG dye counter – displacement of TO-PRO-1 from CAG DNA duplex, counter-screen for rCAG RNA repeat binder project, biochemical, fluorescence, TO-PRO-1 dye, d(CAG) DNA oligo. shares compounds with rCAG binder. d(CAG) DNA oligo TO-PRO-1 dye displacement. inhibition, % at 3 µM. 94% of 4,300 active. AID 652068, 2013;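 active = inhibition above its plate's cutoff, the mean test-well inhibition plus 3 SD, cut at about 4.8% in these data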;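 also: 0% = DNA dye mix with DMSO and 100% = 100 µM mitoxantrone; hits displace the dye from DNA and so lower well fluorescence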
dCAG dye DR – inhibitors of DNA CAG/GTC TO-PRO-1 complex, dose response, counter-screen for rCAG RNA repeat binder project, biochemical, fluorescence, TO-PRO-1 dye; shares compounds with rCAG binder; DNA CAG/GTC duplex TO-PRO-1 dye displacement fluorescence; IC50, µM; 20% of 250 active; AID 686960, 2013; in the data active = IC50 below about 10 µM
* = called active by the depositor; i = inactive; . = not tested or not shown. Rows were chosen to be rich in hits. Some 3.2% of all compounds tested hit in one or more screens of this group.

SMILES | mABHD4 FP | DAGLB inhibitor | LEDGF integ inh | HTRA1 inh | rCAG binder | PRMT1 FP inh | rCAG binder conf | dCAG dye counter | others
O=c1[nH]c(CSc2nc3ccccc3s2)nc2ccccc12 | -7.8 | -0.3 | 4.5 | -8.9 | 3.8 | 6.8 | . | .
COc1ccc(-n2c(SCC(=O)Nc3ccc(S(=O)(=O)Nc4nccs4)cc3)nnc2-c2cccs2)cc1 | -26.9 | . | 0.8 | . | 72.6* | 4.0 | 71.6* | 32.9* | dCAG dye DR=i
Cc1nc(NS(=O)(=O)c2ccc(Cl)s2)c2c3c(sc2n1)CCCC3 | -2.0 | 7.3 | 1.6 | -12.6 | 77.8* | 6.0 | 55.5* | 19.3*
Cc1ccc([N+](=O)[O-])cc1-c1ccc(/C=N/NC(=O)CN2CCOCC2)o1 | 1.0 | -1.2 | 1.6 | 3.2 | 5.1 | 2.6 | . | .
CC(C)Cn1c(N)c(C(=O)COC(=O)c2cc(-c3ccco3)nc3ccccc23)c(=O)n(C)c1=O | -2.9 | 4.8 | 6.3 | -49.1 | 41.2* | 0.8 | 38.7* | 19.9*
O=C(Nc1ccc(Cl)c(Cl)c1)Nc1ccccc1C(=O)O | -22.3 | 4.5 | -1.3 | -27.9 | 61.0* | 3.8 | 50.8* | 10.6* | dCAG dye DR=>29.9
O=C(O)c1ccc(NC(=O)c2ccc(Cl)cc2)c(NC(=O)c2ccc(Cl)cc2)c1 | 0.9 | 1.0 | 2.9 | -30.9 | 70.6* | 3.9 | 59.1* | 22.7*
Cc1c(C(=O)NNC(=S)Nc2cccc(Cl)c2)nnn1-c1ccccc1 | 11.8 | 5.5 | 4.9 | 6.0 | 45.4* | -5.1 | 44.1* | 13.9*
C=CCOc1ccc(/C=C2\C(=N)N3N=C(S(=O)(=O)CC)SC3=NC2=O)cc1OC | -2.0 | 8.8 | 2.2 | 3.1 | 36.0* | 8.2 | 81.5* | 42.1*
O=S(=O)(Nc1nccs1)c1ccc(Nc2nnc(-c3ccccc3)c3ccccc23)cc1 | -16.6 | 9.4 | 0.9 | -20.6 | 54.0* | -0.7 | 64.6* | 26.7*
Cc1cc(C(=O)NN)c2cc(Br)ccc2n1 | -2.5 | -0.8 | -3.0 | -2.0 | 6.3 | -0.7 | . | .
Cc1ccc(Sc2ccc(S(=O)(=O)Nc3ccc(C(=O)O)cc3)cc2)cc1C | -71.8 | 6.0 | 2.9 | -34.0 | 48.5* | 4.4 | 43.4* | 12.5*
CCc1nnc(NS(=O)(=O)c2ccc(NC(=S)NC(=O)/C=C/c3ccc([N+](=O)[O-])cc3)cc2)s1 | -6.8 | 7.7 | 0.4 | -0.8 | 37.5* | 1.0 | 23.3 | 7.7*
COc1ccccc1C(=O)NCCN1CCCC1 | 6.3 | -0.2 | -2.2 | 11.2 | 1.2 | -0.5 | . | .
O=C(O)c1cc(Cl)c(Cl)cc1C(=O)N(Cc1ccccc1)Cc1ccccc1 | 0.7 | 10.5 | -3.4 | -23.0 | 37.4* | 5.3 | 45.0* | 11.5*
O=C(CSc1cn(Cc2cccc(F)c2)c2ccccc12)NCc1ccc(F)cc1 | -17.4 | -1.7 | -3.1 | -3.7 | 0.4 | 18.1 | . | .
CC(Sc1nc2cc([N+](=O)[O-])ccc2n1-c1ccc(F)cc1)C(=O)NCc1ccc2c(c1)OCO2 (stereo unspecified) | 8.1 | 0.3 | -4.2 | -10.1 | 4.8 | 9.8 | . | .
COc1ccc(OC)c(NC(=O)CSc2ncnc3sc(C)cc23)c1 | 27.7 | 11.4 | -2.8 | 23.2 | 71.6* | 23.2* | 63.8* | 34.5*
Cc1nc(SCC(=O)c2ccccc2)[nH]c(=O)c1Oc1ccc(Cl)cc1 | -6.0 | 9.2 | 0.2 | -5.0 | 41.0* | 0.7 | 34.6* | 8.5*
COc1cccc(C2C(C(=O)Nc3ccccc3)=C(C)N=c3s/c(=C/c4ccc(OCC(=O)O)cc4)c(=O)n32)c1 (stereo unspecified) | -56.0 | 1.1 | 4.2 | -24.8 | 72.1* | 29.7* | 81.8* | 50.2*
COc1ccc(-c2nn(Cc3ccccc3)cc2C(=O)N2CCN(c3ncccn3)CC2)cc1OC | -4.6 | -2.0 | 4.3 | -6.9 | 2.1 | -2.6 | . | .
Nc1c(C(=O)Nc2ccc(S(=O)(=O)N3CCCC3)cc2)sc2nc3cc4c(cc3cc12)CCC4 | -9.9 | 0.0 | 12.2 | -7.4 | 38.1* | 11.1 | 31.1 | 16.4*
O=C1CN(S(=O)(=O)c2ccccc2Cl)CCN1 | 9.8 | 1.4 | 1.9 | -2.9 | -5.1 | 0.2 | . | .
Cc1cc(C)nc(SCC(=O)Nc2ccc(S(=O)(=O)Nc3nccs3)cc2)n1 | 1.1 | -0.6 | -0.2 | -1.8 | 12.2 | 0.3 | . | .
Cc1ccc(C(=O)NCC(c2ccco2)N2CCc3ccccc32)cc1 (stereo unspecified) | 0.9 | -1.0 | -2.0 | 1.1 | -3.6 | -5.2 | . | .
SMILES | mABHD4 FP | DAGLB inhibitor | LEDGF integ inh | HTRA1 inh | rCAG binder | PRMT1 FP inh | rCAG binder conf | dCAG dye counter | others
COc1ccccc1NS(=O)(=O)c1cc(N/C(=N/S(=O)(=O)c2ccccc2)c2ccc(F)cc2)ccc1Cl | -72.5 | -1.1 | -1.5 | -49.3 | 16.2 | 3.9 | . | .
O=C1OC(/C=C/c2ccccc2)=NC/1=C\c1cccnc1 | 1.8 | -0.4 | -2.4 | -6.2 | 1.6 | 1.2 | . | .
CCn1c(C)nc2cc(C(=O)NN=C(C)c3ccc(C#N)cc3)ccc21 | -17.5 | -3.3 | -1.0 | -1.1 | 3.9 | 8.9 | . | .
CCc1cc([N+](=O)[O-])cc(CC)c1N | -5.2 | 0.5 | -3.6 | -4.4 | -1.1 | -1.3 | . | .
CC(OC(=O)c1ccc(NS(=O)(=O)c2ccc3[nH]c(=O)[nH]c3c2)cc1)C(=O)Nc1ccc(Cl)cc1 (stereo unspecified) | -89.2 | -6.8 | 2.8 | -56.8 | 42.8* | -2.8 | 27.6 | 12.7*
COc1ccc(CSc2nc(CSC)cc(N3CCOCC3)n2)cc1 | -2.9 | -0.4 | -6.1 | -15.9 | -3.6 | 2.4 | . | .
COc1cc(/C=C/c2ccc3cccc([N+](=O)[O-])c3n2)ccc1OCC(=O)O | 2.7 | 2.1 | -4.5 | -2.4 | 48.2* | 7.5 | 47.0* | 13.4*
Cc1cc(C)nc(SCC(=O)NNC(=O)c2cccs2)n1 | 3.8 | 2.5 | 1.4 | 2.0 | -2.0 | 1.4 | . | .
O=[N+]([O-])c1ccc(S(=O)(=O)NCCN2CCOCC2)cc1 | 0.2 | -2.2 | 1.3 | -7.4 | -0.9 | -1.7 | . | .
